Values after ≈ are worked out from the molar mass of the structure shown. Active and inactive are the calls of the source. The calls are words filed in the database; no cut-off is given here.

The values that follow come from ChEMBL document CHEMBL2069242, “Structure and activity relationship in the (S)-N-chroman-3-ylcarboxamide series of voltage-gated sodium channel blockers” (Bioorg Med Chem Lett, 2012).

The target in data set [1] is Sodium channel protein type 9 subunit alpha (Homo sapiens, UniProt Q15858). The experiment in a line: Inhibition of human NaV1.7 expressed in HEK293 cells by whole-cell voltage clamp assay. The class given is cell-based. The essentials: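 Human NaV1.7 α-subunit stably expressed in HEK293 cells. Currents were recorded by perforated whole-cell automated planar patch clamp (IonWorks Quattro) in D-PBS external solution with 5.5 mM glucose. Cells were held at −65 mV, and a train of eight 30 ms steps to −20 mV at 3 Hz was applied. Half-log serial dilutions were made in DMSO, giving 0.3% DMSO in the recording solution.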

Data set [2] concerns the target Sodium channel protein type 5 subunit alpha (Homo sapiens, UniProt Q14524). The experiment in a line: Inhibition of human NaV1.5 expressed in CHO cells by IonWorks assay. The class given is cell-based.
For data set [3], the target named is Voltage-gated inwardly rectifying potassium channel KCNH2 (Homo sapiens, UniProt Q12809). The experiment in a line: Inhibition of human ERG expressed in CHO cells by IonWorks HT assay. The data set is classed as cell-based. (In general: The patch-clamp technique gives a direct electrical read-out from membranes.)
Data set [4] is described as follows: Solubility of the compound. The data set is classed as physicochemical.
For data set [5], the system named is Liver microsomes. Description: Intrinsic clearance in human liver microsomes assessed per ug of protein. The data set is classed as ADME, Microsome.
Data set [6] relates to Liver microsomes. The experiment in a line: Intrinsic clearance in rat liver microsomes assessed per ug of protein. The class given is ADME, Microsome. (In general: Liver microsomes are a subcellular fraction often used to study metabolism.)
Data set [7] deals with Serotonin (5-HT) receptor (Homo sapiens) (UniProt P30939+P41595+Q13639+P28222+P46098+P08908+P28221+P28223+P28335+P28566+P34969+P50406+P47898+A5X5Y0+O95264+Q70Z44+Q8WXA8). Description: Activity at 5HT receptor. The data set is classed as protein assay.

Sequence of Voltage-gated inwardly rectifying potassium channel KCNH2 (Q12809 whole entry): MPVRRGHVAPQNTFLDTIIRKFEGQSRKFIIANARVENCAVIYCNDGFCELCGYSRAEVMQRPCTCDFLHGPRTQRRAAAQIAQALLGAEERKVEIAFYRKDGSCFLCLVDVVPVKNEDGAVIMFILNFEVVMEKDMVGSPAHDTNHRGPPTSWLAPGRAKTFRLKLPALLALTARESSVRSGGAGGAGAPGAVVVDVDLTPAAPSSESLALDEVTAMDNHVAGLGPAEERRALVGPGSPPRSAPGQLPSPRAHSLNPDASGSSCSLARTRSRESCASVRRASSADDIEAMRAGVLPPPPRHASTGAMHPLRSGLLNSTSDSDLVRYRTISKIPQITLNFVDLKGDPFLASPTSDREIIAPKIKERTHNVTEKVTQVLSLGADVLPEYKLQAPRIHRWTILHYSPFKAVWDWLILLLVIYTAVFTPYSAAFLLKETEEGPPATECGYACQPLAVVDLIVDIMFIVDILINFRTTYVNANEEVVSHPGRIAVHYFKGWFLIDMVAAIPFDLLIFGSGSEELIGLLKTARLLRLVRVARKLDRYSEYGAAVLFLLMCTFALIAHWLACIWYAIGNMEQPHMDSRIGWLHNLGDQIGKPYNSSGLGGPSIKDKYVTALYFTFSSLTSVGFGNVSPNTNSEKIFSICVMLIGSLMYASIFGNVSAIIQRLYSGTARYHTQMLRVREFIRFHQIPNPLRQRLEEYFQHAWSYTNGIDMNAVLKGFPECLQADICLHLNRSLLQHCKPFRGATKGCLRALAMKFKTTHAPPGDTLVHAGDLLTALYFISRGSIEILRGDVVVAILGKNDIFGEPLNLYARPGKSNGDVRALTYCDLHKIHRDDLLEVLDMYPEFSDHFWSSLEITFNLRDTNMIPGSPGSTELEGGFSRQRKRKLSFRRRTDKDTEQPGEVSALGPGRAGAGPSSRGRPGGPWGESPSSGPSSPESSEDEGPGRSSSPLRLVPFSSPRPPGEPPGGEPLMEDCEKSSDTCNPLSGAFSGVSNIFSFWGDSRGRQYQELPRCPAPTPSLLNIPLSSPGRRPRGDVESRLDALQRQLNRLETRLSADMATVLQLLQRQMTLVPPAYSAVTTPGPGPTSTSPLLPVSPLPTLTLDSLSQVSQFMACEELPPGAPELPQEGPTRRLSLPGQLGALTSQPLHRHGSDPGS
Sequence of Sodium channel protein type 5 subunit alpha (Q14524 whole entry): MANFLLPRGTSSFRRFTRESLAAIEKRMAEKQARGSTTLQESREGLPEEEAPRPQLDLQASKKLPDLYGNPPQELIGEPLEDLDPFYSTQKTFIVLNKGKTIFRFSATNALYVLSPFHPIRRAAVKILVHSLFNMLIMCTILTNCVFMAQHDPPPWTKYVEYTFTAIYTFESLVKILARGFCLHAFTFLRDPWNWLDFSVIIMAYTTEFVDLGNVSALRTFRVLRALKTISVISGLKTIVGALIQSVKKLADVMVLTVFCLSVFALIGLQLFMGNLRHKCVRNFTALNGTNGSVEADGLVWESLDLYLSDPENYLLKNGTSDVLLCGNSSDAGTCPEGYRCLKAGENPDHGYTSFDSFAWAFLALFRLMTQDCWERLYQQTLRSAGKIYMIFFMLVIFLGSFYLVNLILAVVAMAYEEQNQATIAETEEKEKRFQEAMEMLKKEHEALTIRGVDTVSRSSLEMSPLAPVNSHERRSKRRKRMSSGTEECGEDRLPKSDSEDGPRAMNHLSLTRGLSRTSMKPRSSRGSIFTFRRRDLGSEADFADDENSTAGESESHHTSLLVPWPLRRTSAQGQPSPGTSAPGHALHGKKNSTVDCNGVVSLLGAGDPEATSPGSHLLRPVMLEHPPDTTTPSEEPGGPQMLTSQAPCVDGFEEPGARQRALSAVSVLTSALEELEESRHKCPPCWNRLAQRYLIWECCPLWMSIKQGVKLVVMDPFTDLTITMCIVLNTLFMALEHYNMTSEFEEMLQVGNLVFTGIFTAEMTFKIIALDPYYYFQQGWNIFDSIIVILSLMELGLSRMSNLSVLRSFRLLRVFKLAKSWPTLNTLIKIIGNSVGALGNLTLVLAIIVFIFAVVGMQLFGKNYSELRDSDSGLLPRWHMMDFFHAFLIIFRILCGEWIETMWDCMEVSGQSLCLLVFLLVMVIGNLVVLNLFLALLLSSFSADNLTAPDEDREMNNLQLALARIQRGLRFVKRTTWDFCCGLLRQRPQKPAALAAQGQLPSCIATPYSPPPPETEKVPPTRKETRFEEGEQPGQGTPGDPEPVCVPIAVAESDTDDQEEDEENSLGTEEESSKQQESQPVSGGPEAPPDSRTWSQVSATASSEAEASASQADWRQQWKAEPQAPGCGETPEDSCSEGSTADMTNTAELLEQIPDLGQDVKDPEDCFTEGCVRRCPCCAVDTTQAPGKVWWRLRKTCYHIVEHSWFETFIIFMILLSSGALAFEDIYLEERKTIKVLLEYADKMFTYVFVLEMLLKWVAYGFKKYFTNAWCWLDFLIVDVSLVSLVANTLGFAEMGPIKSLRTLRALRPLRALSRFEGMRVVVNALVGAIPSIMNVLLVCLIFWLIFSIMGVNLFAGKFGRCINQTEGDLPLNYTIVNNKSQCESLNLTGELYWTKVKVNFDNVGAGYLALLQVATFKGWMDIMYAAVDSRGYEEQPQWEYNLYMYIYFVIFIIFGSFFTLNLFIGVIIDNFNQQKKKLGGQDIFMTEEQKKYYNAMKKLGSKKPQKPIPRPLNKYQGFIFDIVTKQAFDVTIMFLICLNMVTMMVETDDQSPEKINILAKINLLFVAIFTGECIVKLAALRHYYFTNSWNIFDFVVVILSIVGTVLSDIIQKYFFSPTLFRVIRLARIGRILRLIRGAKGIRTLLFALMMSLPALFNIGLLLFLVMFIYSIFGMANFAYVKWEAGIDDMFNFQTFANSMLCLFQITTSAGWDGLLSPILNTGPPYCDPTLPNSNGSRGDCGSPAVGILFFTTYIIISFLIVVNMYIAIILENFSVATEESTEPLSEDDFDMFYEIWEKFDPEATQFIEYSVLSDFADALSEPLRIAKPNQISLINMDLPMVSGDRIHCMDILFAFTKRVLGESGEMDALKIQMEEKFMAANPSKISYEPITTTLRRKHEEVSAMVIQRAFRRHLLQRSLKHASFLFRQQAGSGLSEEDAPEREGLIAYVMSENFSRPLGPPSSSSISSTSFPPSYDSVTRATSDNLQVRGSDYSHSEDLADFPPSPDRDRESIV
Sequence of Sodium channel protein type 9 subunit alpha (Q15858 whole entry): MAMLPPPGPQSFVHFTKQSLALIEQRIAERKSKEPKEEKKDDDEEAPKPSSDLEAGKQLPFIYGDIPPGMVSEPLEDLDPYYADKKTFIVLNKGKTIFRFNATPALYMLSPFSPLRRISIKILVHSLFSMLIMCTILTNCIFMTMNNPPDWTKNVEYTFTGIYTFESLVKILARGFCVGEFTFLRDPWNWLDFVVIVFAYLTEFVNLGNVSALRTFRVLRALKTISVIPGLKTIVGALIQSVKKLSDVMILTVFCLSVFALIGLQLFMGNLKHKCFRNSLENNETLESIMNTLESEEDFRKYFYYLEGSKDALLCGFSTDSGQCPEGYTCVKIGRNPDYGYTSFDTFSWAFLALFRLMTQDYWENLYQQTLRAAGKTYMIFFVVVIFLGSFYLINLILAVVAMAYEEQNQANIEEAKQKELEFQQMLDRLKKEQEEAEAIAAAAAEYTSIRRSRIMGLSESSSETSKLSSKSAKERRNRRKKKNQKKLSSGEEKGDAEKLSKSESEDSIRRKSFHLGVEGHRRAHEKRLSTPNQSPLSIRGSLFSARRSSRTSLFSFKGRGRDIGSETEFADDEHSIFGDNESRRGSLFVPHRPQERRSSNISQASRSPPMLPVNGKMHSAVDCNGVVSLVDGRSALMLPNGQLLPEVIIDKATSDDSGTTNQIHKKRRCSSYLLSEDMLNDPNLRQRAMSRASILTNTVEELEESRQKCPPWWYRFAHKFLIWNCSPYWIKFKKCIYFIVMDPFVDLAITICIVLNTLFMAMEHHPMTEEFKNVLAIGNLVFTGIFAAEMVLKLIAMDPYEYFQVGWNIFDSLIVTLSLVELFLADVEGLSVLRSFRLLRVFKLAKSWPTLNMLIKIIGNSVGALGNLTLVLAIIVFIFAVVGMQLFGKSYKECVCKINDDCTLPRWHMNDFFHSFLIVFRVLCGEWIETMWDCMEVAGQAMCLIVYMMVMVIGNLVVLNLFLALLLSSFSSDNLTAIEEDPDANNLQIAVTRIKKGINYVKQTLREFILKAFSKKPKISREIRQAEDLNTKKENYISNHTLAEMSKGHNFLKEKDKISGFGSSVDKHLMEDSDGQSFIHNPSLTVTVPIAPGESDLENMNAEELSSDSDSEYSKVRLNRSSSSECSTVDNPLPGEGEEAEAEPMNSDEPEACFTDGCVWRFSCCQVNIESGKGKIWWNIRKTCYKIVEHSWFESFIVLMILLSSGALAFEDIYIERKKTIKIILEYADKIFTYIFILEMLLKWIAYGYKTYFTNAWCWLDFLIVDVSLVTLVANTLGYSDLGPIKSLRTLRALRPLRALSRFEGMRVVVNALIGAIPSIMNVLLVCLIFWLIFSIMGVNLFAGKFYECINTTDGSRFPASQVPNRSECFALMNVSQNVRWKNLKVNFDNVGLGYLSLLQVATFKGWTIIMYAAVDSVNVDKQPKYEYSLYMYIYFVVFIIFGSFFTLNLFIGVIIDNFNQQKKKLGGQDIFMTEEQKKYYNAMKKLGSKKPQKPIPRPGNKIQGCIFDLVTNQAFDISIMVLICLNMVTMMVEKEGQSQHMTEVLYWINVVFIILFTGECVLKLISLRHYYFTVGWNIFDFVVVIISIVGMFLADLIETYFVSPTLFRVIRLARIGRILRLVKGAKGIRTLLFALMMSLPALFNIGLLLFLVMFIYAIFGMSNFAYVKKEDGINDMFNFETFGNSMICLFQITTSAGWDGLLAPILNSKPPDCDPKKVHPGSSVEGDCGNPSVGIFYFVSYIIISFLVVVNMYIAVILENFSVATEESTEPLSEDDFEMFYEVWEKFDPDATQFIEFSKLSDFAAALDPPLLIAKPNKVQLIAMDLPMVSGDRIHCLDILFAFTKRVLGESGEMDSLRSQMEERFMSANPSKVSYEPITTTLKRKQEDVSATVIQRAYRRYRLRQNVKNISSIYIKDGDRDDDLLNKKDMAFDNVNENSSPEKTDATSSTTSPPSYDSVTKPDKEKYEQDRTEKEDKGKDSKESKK

One may read the IC50 as the midpoint of a concentration-inhibition curve. Low readings indicate higher potency, high ones lower potency. One may read the solubility as how much of the substance goes into solution per volume. Consider `O=C(N[C@@H]1COc2cccc(-c3ccncc3)c2C1)c1ccc(OC(F)(F)F)cc1`, for which the half-maximal inhibitory concentration (IC50) is 1 µM in data set [1], 3.98 µM in data set [2] and 2.51 µM in data set [3]. The amount in solution in data set [4] (solubility) came to 2 µM (≈ 0.829 µg/mL). Further, in the data set with Liver microsomes [5], the CLint amounted to 78 µL/min/mg.

Turning to `Cc1ccc(-n2nc(C)c(C(=O)N[C@@H]3COc4cccc(N5CCN(C)CC5)c4C3)n2)c(C)c1`, the half-maximal inhibitory concentration (IC50) in data set [1] is 0.158 µM; in data set [2] it was 2.51 µM. This compound returned a solubility in data set [4] of 4 µM (≈ 1.84 µg/mL). Besides, the CLint in the data set on Liver microsomes [6] came out at 9 µL/min/mg. The CLH entry in the data set on Liver microsomes [5] is “Stable”.

`O=C(N[C@@H]1COc2cccc(-c3ccnc(CO)c3)c2C1)c1ccc(OCC(F)(F)F)nc1`: the IC50 in data set [1] was 0.501 µM; in data set [2] it was 6.31 µM. Besides, in data set [4], the concentration in solution (solubility) came to 17 µM (≈ 7.81 µg/mL). The CLint in the data set with Liver microsomes [6] was < 10 µL/min/mg; in the data set with Liver microsomes [5], 15 µL/min/mg. In addition, in data set [7], the result was inactive.

Take `Cc1cnc(-c2cccc3c2C[C@H](NC(=O)c2ccc(OCC(F)(F)F)nc2)CO3)cn1`: the 50% inhibitory concentration (IC50) in data set [1] is 0.0794 µM; in data set [2] it was > 3.16 µM; in data set [3] it was > 31.6 µM. Also, the solubility in data set [4] was < 1 µM. Also, the CLint in the data set on Liver microsomes [6] is < 10 µL/min/mg; in the data set with Liver microsomes [5] it was 16 µL/min/mg.

In data set [2], `COc1ncc(-c2cccc3c2C[C@H](NC(=O)c2ccc(OCCC(F)(F)F)nc2)CO3)cn1` had a half-inhibitory concentration (IC50) of 3.98 µM. Further, the solubility in data set [4] is 3 µM (≈ 1.42 µg/mL). Moreover, the CLint in the data set with Liver microsomes [6] and in the data set on Liver microsomes [5] was < 10 µL/min/mg in each case.

Turning to `Cc1cc(-c2cccc3c2C[C@H](NC(=O)c2ccc(OCCOCC(F)(F)F)nc2)CO3)cnc1CO`, the IC50 in data set [1] is 0.794 µM; in data set [2] it was 5.01 µM. Also, the solubility in data set [4] was 18 µM (≈ 9.32 µg/mL).

With `COc1ncc(-c2cccc3c2C[C@H](NC(=O)c2ccc(COCC(F)(F)F)nc2)CO3)cn1`, the IC50 in data set [1] was 0.251 µM; in data set [2] it was 10 µM; in data set [3], 15.8 µM. Further, the concentration in solution in data set [4] (solubility) came to 145 µM (≈ 68.8 µg/mL). Besides, the CLint in the data set with Liver microsomes [6] and in the data set with Liver microsomes [5] was < 10 µL/min/mg throughout.

For the compound `CN1CCN(c2cccc3c2C[C@H](NC(=O)c2ccc(OCC(F)(F)F)nc2)CO3)CC1`, the figures for the IC50 in data set [1], in data set [2] and in data set [3] were 0.794 µM, 5.01 µM and 7.94 µM, respectively. In data set [4], this compound returned a solubility of 82 µM (≈ 36.9 µg/mL). The CLint in the data set on Liver microsomes [6] and in the data set with Liver microsomes [5] was < 10 µL/min/mg throughout.

As for `O=C(N[C@@H]1COc2cccc(-c3ccc(CO)nc3)c2C1)c1ccc(OCCOCC(F)(F)F)nc1`, the IC50 in data set [1] was 0.158 µM; in data set [2], 7.94 µM; in data set [3] it was 15.8 µM. In data set [4], the solubility was determined as 54 µM (≈ 27.2 µg/mL). For the same compound, the CLint was < 10 µL/min/mg with Liver microsomes [6] and 11 µL/min/mg in the data set on Liver microsomes [5].

For `Cc1nn(-c2ccccc2)nc1C(=O)N[C@@H]1COc2cccc(-c3ccncc3)c2C1`, the IC50 in data set [2] is > 31.6 µM; in data set [3], 3.98 µM. Further, the concentration in solution in data set [4] (solubility) was 2 µM (≈ 0.823 µg/mL).

As for `COc1cnc(-c2cccc3c2C[C@@H](NC(=O)c2ccc(COCC(F)(F)F)nc2)CO3)cn1`, the IC50 in data set [1] is > 10 µM. In addition, the CLint in the data set on Liver microsomes [6] worked out at 21 µL/min/mg; in the data set with Liver microsomes [5], 16 µL/min/mg.

`COc1ncc(-c2cccc3c2C[C@H](NC(=O)c2ccc(OCC(F)(F)F)nc2)CO3)cc1F` had a half-maximal inhibitory concentration (IC50) in data set [2] of 3.98 µM. Also, in data set [4], the solubility is 1.1 µM (≈ 0.525 µg/mL). Further, the figures for the CLint in the data set on Liver microsomes [6] and in the data set on Liver microsomes [5] were 10 µL/min/mg and 19 µL/min/mg, respectively.

With `CN1CCN(c2cccc3c2C[C@H](NC(=O)c2ccc(OC(F)(F)F)cc2)CO3)CC1`, the 50% inhibitory concentration (IC50) was 2 µM in data set [1], 2 µM in data set [2] and 7.94 µM in data set [3]. Besides, in data set [4], the concentration in solution (solubility) was 27 µM (≈ 11.8 µg/mL). For the same compound, the CLint in the data set with Liver microsomes [6] turned out to be 18 µL/min/mg; in the data set with Liver microsomes [5], 2.5 µL/min/mg.

In data set [2], `O=C(N[C@@H]1COc2cccc(-c3cccnc3)c2C1)c1ccc(OC(F)(F)F)cc1` had a 50% inhibitory concentration (IC50) of 3.16 µM. Besides, the concentration in solution in data set [4] (solubility) was 5 µM (≈ 2.07 µg/mL).

Turning to `Cc1nn(CC(C)C)nc1C(=O)N[C@@H]1COc2cccc(-c3cccnc3)c2C1`, the IC50 in data set [2] was > 31.6 µM. The compound also yielded a solubility in data set [4] of 393 µM (≈ 154 µg/mL).

In data set [2], `O=C(N[C@@H]1COc2cccc(-c3cccnc3)c2C1)c1ccc(OCC(F)(F)F)nc1` gave an IC50 of 3.16 µM. The compound further showed a solubility in data set [4] of 29 µM (≈ 12.5 µg/mL). Moreover, the CLint with Liver microsomes [6] is 64 µL/min/mg; in the data set with Liver microsomes [5] it was 161 µL/min/mg.

For `COCCn1nc(C)c(C(=O)N[C@@H]2COc3cccc(-c4cccnc4)c3C2)n1`, in data set [2], the IC50 was > 31.6 µM. The compound further returned a solubility in data set [4] of 396 µM (≈ 156 µg/mL).

Take `Cc1cnc(-c2cccc3c2C[C@H](NC(=O)c2ccc(COCC(F)(F)F)nc2)CO3)cn1`: the values for the IC50 in data set [1] and in data set [2] were 0.501 µM and 20 µM, respectively. This compound gave a solubility in data set [4] of 82 µM (≈ 37.6 µg/mL). In addition, the CLint in the data set on Liver microsomes [6] and with Liver microsomes [5] was < 10 µL/min/mg each time.

`COCCn1nc(C)c(C(=O)N[C@@H]2COc3cccc(-c4ccncc4)c3C2)n1`: the IC50 in data set [1] is 25.1 µM; in data set [2], > 31.6 µM. The solubility in data set [4] came to 306 µM (≈ 120 µg/mL).

Regarding `CN1CCN(c2cccc3c2C[C@H](NC(=O)c2ccc(OCCC(F)(F)F)nc2)CO3)CC1`, the IC50 in data set [1] is 0.631 µM; in data set [2], 5.01 µM; in data set [3], 12.6 µM. Moreover, the concentration in solution in data set [4] (solubility) was 379 µM (≈ 176 µg/mL). Also, the CLint in the data set with Liver microsomes [6] and with Liver microsomes [5] was < 10 µL/min/mg each time.

With `CCCCOc1ccc(C(=O)N[C@@H]2COc3cccc(N4CCN(C)CC4)c3C2)cc1`, the IC50 was 1 µM in data set [1], > 6.31 µM in data set [2] and 6.31 µM in data set [3]. Besides, in data set [4], the solubility was found to be 1 µM (≈ 0.424 µg/mL). Besides, the CLint in the data set on Liver microsomes [6] was 82 µL/min/mg; with Liver microsomes [5], 361 µL/min/mg.

In turn, `O=C(N[C@@H]1COc2cccc(-c3cncnc3)c2C1)c1ccc(OCCC(F)(F)F)nc1` showed an IC50 in data set [2] of 3.98 µM. The solubility in data set [4] worked out at 23 µM (≈ 10.2 µg/mL). Besides, the CLint in the data set with Liver microsomes [6] came out at 38 µL/min/mg; in the data set on Liver microsomes [5] it was 318 µL/min/mg.

With `O=C(N[C@@H]1COc2cccc(-c3ccncc3)c2C1)c1ccc(OCC(F)(F)F)nc1`, the IC50 in data set [2] is 3.16 µM; in data set [3] it was 6.31 µM. In addition, the solubility in data set [4] was 9 µM (≈ 3.86 µg/mL). The CLint with Liver microsomes [6] came to 77 µL/min/mg; with Liver microsomes [5], 59 µL/min/mg.

The compound `COc1ncc(-c2cccc3c2C[C@H](NC(=O)c2ccc(OCC(F)(F)F)nc2)CO3)cn1` showed an IC50 in data set [2] of 6.31 µM. Besides, the solubility in data set [4] was < 1 µM. The CLint in the data set on Liver microsomes [6] and with Liver microsomes [5] was < 10 µL/min/mg each time.

`COc1cnc(-c2cccc3c2C[C@H](NC(=O)c2ccc(OCC(F)(F)F)nc2)CO3)cn1`: the IC50 was 0.126 µM in data set [1], > 25.1 µM in data set [2] and > 31.6 µM in data set [3]. In data set [4], the solubility is < 1 µM. Moreover, the CLint in the data set with Liver microsomes [6] and with Liver microsomes [5] was 14 µL/min/mg in each case.

Take `Cc1ncc(-c2cccc3c2C[C@H](NC(=O)c2ccc(OCC(F)(F)F)nc2)CO3)cn1`: the values for the IC50 in data set [2] and in data set [3] were 5.01 µM and 10 µM, respectively. The same compound showed a solubility in data set [4] of 6.5 µM (≈ 2.89 µg/mL). The CLint in the data set with Liver microsomes [6] and in the data set with Liver microsomes [5] was < 10 µL/min/mg in each case.

For the compound `CC(O)c1ccc(-c2cccc3c2C[C@H](NC(=O)c2ccc(OCCOCC(F)(F)F)nc2)CO3)cn1` (some centres undefined), the IC50 is 0.794 µM in data set [1] and 10 µM in data set [2]. The amount in solution in data set [4] (solubility) came to 18 µM (≈ 9.32 µg/mL). Besides, the results for the CLint in the data set on Liver microsomes [6] and with Liver microsomes [5] were < 10 µL/min/mg and 12 µL/min/mg, respectively.

`Cc1nn(-c2ccccc2)nc1C(=O)N[C@@H]1COc2cccc(N3CCN(C)CC3)c2C1`: the IC50 in data set [1] is 0.316 µM; in data set [2], 5.01 µM; in data set [3] it was 7.94 µM. For the same compound, the solubility in data set [4] was found to be 211 µM (≈ 91.3 µg/mL). Also, the CLint with Liver microsomes [6] worked out at 4 µL/min/mg; in the data set on Liver microsomes [5] it was 14 µL/min/mg. In data set [7], the result was Active.
